This is a sample that favours compounds with a hit; in the whole collection about 9.8% have one here.
PMI act – activators of human PMI, primary screen, biochemical, fluorescence intensity, near-Km mannose 6-phosphate; actives 0.005% (n = 190,000); purified human PMI, coupled resazurin fluorescence, 20 min; stronger effect = higher value; 1 = vehicle control, 0 substrate-free wells; Mannose-6-phosphate isomerase (Homo sapiens), P34949; activation factor at 20 µM;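 active = activation factor of 2 or more at 20 µM, relative to plate controls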
Target sequence (P34949 whole entry, looked up): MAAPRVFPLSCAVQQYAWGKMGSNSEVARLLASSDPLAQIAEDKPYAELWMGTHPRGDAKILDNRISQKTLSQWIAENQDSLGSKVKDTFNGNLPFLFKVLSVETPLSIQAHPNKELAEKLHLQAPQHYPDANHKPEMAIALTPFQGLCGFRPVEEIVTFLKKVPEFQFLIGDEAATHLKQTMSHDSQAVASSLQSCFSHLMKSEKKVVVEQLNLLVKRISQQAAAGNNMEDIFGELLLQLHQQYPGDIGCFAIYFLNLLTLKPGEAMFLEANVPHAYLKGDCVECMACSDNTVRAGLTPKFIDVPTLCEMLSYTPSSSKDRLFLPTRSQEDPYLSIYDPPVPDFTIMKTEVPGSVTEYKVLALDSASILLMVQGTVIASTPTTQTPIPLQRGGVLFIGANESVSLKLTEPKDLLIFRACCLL
L major viab – Leishmania major promastigote growth inhibition, primary screen; Leishmania major promastigotes, resazurin fluorescence viability; inhibition, % at 10 µM; actives 9% (n = 200,000); AID 1063, 2008; in the data active = inhibition above about 50%;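 also: promastigotes grown with compound for 44 hours at 28 °C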
WT yeast gro inh – growth inhibition of WT strain, primary screen, mitochondrial fusion inhibitor project, WT and mutant strains, chemical genetic | mitochondrial fusion phenotypic screen | inhibition, % at 10 µM | actives 2.1% (n = 190,000) | AID 1362, 2008; in the data active = inhibition above about 58%; tested in S. cerevisiae
PMI act hi M6P – human PMI activators, high substrate, primary screen, biochemical, fluorescence intensity, near-saturating mannose 6-phosphate | actives 0.34% (n = 190,000) | activation factor at 20 µM | AID 1216, 2008 | coupled PMI enzyme assay, resazurin fluorescence, 20 min; stronger effect = higher value; 1 = untreated enzyme, 0 = substrate-free blank;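 active = activation factor of 2 or more at 20 µM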
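Material: human phosphomannose isomerase with PGI, G6PDH, diaphorase coupling enzymes. Quantity: 15 ng/mL PMI. Medium: HEPES pH 7.4 buffer with MgCl2 and Tween-20. Reagent: Near-saturating mannose-6-phosphate, 1.0 mM. Compound: 20 µM single dose. Times: enzyme reaction with compound 20 min at room temperature. Detection: resorufin fluorescence at Ex 544/Em 590 nm.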
Rad51 HR inh – human RAD51 strand exchange inhibitors, primary screen, biochemical, fluorescence; hRad51 DNA strand exchange, fluorescence dequenching; inhibition, % at 10 µM; actives 0.085% (n = 200,000);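 active = inhibition above 40% at the single screening dose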
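Test system: preformed human Rad51 ssDNA filaments. Compound dosing: single dose, 10 µM final compound. Incubation: filaments 15 min 37 °C, then compound 30 min. Technique: FRET fluorescence dequenching, excitation 485 nm, emission 520 nm. Read-out basis: percent inhibition from fluorescence, normalised to plate control and blank means. Benchmarks: plate controls and plate blanks.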
Calpain2 inh – inhibitors of pig calpain II, primary screen, biochemical, fluorogenic peptide substrate, 1536-well | purified calpain II, 30 min | inhibition, % at 16 µM | actives 0.37% (n = 220,000);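 active = inhibition above about 50%, limit read from the data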
A number is an active result; i = inactive; nt = no result shown.

SMILES | PMI act | L major viab | WT yeast gro inh | PMI act hi M6P | Rad51 HR inh | Calpain2 inh
O=C1CCCCC1C(Nc1ccc(Br)cc1)c1ccccc1 (centres undefined) | i | i | 65.4 | i | nt | i
Cc1ccc(CN2CC(C(=O)Nc3cccc(S(=O)(=O)N4CCCCC4)c3)CC2=O)cc1 (centres undefined) | i | i | i | i | i | i
COc1ccc(C(=O)c2ccc(N(C)C)cc2)c(OC)c1 | i | i | i | i | i | i
O=C(CNC(=O)c1ccc(S(=O)(=O)N2CCCC2)cc1)N/N=C/c1ccccc1 | i | 87.0 | i | i | i | i
O=C(COc1ccc(Cl)c(Cl)c1)NN1C(=O)C2C(C1=O)C1C=CC2C12CC2 (centres undefined) | i | i | i | i | i | i
CC(=O)Nc1ccccc1NC(=O)c1ccc(C)c(C)c1 | i | i | i | i | nt | i
Cc1cccc(NC(=S)N(CCc2nc3cc(C)c(C)cc3[nH]2)Cc2cccnc2)c1 | i | i | i | i | i | i
CCN(CC)S(=O)(=O)c1ccc(/C=C/C(=O)OCC#N)cc1 | i | i | i | i | i | i
CCCOC(=O)c1ccc(Oc2cn[nH]c2-c2ccc(OC)cc2O)cc1 | i | 84.6 | 78.5 | i | nt | i
O=C1c2ccccc2C(=O)N1CCCCN(C(=O)c1cc([N+](=O)[O-])cc([N+](=O)[O-])c1)c1ccc(Cl)cc1 | i | 99 | i | i | i | i
Cc1ccc(Nc2cc(C)nn2-c2nc(C)cc(=O)[nH]2)cc1 | i | 100 | i | i | i | i
O=C(Oc1ccccc1)c1cccc2cccc(C(=O)Oc3ccccc3)c12 | nt | nt | nt | nt | i | i
C/C(CCS(=O)(=O)c1ccccc1)=N/O | i | i | i | i | i | i
CCOc1ccc2nc(Cl)c(C3CC(c4ccco4)=NN3S(=O)(=O)c3ccccc3)cc2c1 (centres undefined) | i | 100 | i | i | i | i
O=C(c1ccccc1)[C@@H]1[C@@H]2C(=O)N(c3ccc(F)cc3)C(=O)[C@@H]2C2CCCN21 (some centres undefined) | nt | nt | nt | nt | i | i
OC(COc1ccccc1)CN1CCN(Cc2ccc3c(c2)OCO3)CC1 (centres undefined) | i | 85 | i | i | i | i
OC(CNCc1ccc(F)cc1)(c1ccc(F)cc1)c1ccc(F)cc1 | i | i | i | i | i | i
O=c1c2[nH]c3ccc(F)cc3c2nc2n1CCCS2 | i | i | i | i | i | i
COc1ccccc1-n1nnnc1SCc1cc2c(cc1Br)OCO2 | i | i | i | i | i | 50
CCOC(=O)C1(CCc2ccccc2)CCN(Cc2ccn[nH]2)CC1 | i | i | i | i | i | i
CN(C)/C=C(\C#N)c1nc2ccccc2[nH]1 | i | i | i | i | i | i
O=[N+]([O-])c1ccc(-n2nnnc2-c2ccccc2)c([N+](=O)[O-])c1 | i | 100 | i | i | nt | i
Cc1cccc(N=Nc2c(C)nn(-c3ccccc3)c2N)c1C | i | i | 83 | i | i | i
Cn1c(N)c(C(=O)COC(=O)c2cc(-c3ccccc3)nc3ccccc23)c(=O)n(Cc2ccccc2)c1=O | i | i | i | i | i | i
CN1CCN(c2ccc(C(=O)c3ccc(F)cc3)cc2)CC1 | i | 67.9 | i | i | i | i
SMILES | PMI act | L major viab | WT yeast gro inh | PMI act hi M6P | Rad51 HR inh | Calpain2 inh
N/C(=N\OC(=O)Cc1ccc(-c2ccccc2)cc1)c1ccccn1 | i | i | 61.6 | i | i | i
COc1ccccc1NC(=O)N1CCCC(c2nc3c(nnn3Cc3ccc(C)cc3)c(=O)[nH]2)C1 (centres undefined) | i | 52 | i | i | i | i
O=C(c1c[nH]c(C(=O)N2CCN(c3ccccc3F)CC2)c1)c1cccc(Cl)c1Cl | i | i | i | i | i | i
Cc1cccc(OCC(=O)N2CCN(C(=O)CCC3CCCC3)CC2)c1 | i | i | i | i | i | i
Cc1c(Cl)cccc1NC(=O)c1ncn[nH]1 | nt | nt | nt | nt | i | i
c1ccc(-c2noc(-c3cccc4ccccc34)n2)cc1 | i | i | 67 | i | i | i
CCC(C)C(NC(=O)c1ccccc1NC(=O)c1ccccc1)C(=O)N1CCOCC1 (centres undefined) | i | 53 | i | i | i | i
C/C(=N\NC(=O)OC(C)(C)C)c1ccccc1Br | i | i | i | i | i | i
COc1cccc(CNc2nc3ccccc3n2CCN2CCCCC2)c1OC | i | 100 | i | i | i | i
O=C1/C(=C\c2ccc(C(F)(F)F)cc2)CSc2sccc21 | nt | nt | nt | nt | i | i
CC(C)(C)c1ccc(-c2nc(-c3ccncc3)no2)cc1 | i | i | 62 | i | nt | i
CCCOc1ccc2c3c(c(=O)oc2c1OCCC)CCCC3 | i | 54 | i | i | i | i
CC(C)(C)OC(=O)NCCCC[C@H](NC(=O)c1nc[nH]c1C(=O)N[C@@H](CCCCNC(=O)OC(C)(C)C)C(=O)OC(C)(C)C)C(=O)OC(C)(C)C | nt | nt | nt | nt | i | i
COc1ccc(C(=O)NCc2ccc3c(c2)OCO3)cc1S(=O)(=O)NCc1ccc(Cl)cc1 | i | 61 | i | i | i | i
CCn1c(=N)n(CC(=O)c2ccc(OC)cc2)c2ccccc21 | i | 95 | i | i | i | i
COc1ccccc1C(=O)Nc1ccc(S(=O)(=O)N2CCc3ccccc32)cc1 | i | 80 | i | i | i | i
CN1c2ccsc2/C(=N/Nc2ccccc2)CS1(=O)=O | i | i | i | 2.1 | i | i
CN(C)c1cc(=O)n2c(n1)SCCC2 | i | i | i | i | i | i
CC(C)OC(=O)COc1cc(O)c2c(=O)cc(-c3ccccc3)oc2c1 | nt | nt | nt | nt | i | i
Cc1ccc([N+](=O)[O-])cc1NC(=O)Nc1onc(C)c1C | nt | nt | nt | nt | i | i
Cc1ccnc(NS(=O)(=O)c2ccc(NC(=O)CSc3nc(-c4ccccc4)cc(=O)[nH]3)cc2)n1 | i | 93.7 | i | i | i | i
COC(=O)c1ccccc1NC(=O)N1CCN(c2ccc(F)cc2)CC1 | i | i | i | i | i | 51
COc1ccc(Cl)c(Cn2c(NCCCN(C)C)nc3c2c(=O)n(C)c(=O)n3C)c1 | i | 100 | i | i | i | i
CC(CCc1ccccc1)NC(=O)Cc1ccc([N+](=O)[O-])cc1 (centres undefined) | i | 64.7 | i | i | i | i
Cc1ccc(-n2c(O)c(C=NCc3ccccn3)c3ccccc3c2=O)cc1C | i | 71 | i | i | nt | i
SMILES | PMI act | L major viab | WT yeast gro inh | PMI act hi M6P | Rad51 HR inh | Calpain2 inh
CCc1ccc(/C=C2\Oc3cc(OC(=O)N4CCOCC4)ccc3C2=O)cc1 | i | 93 | i | i | i | i
O=C(CSc1nc2c(sc3ccccc32)c(=O)n1CCCN1CCCC1)NCc1ccccc1 | i | 99.0 | i | i | i | i
CCOc1ccc(NC(=O)COC(=O)CCS(=O)(=O)c2ccc(C)cc2)cc1 | i | i | i | i | i | i
O=C(COc1ccc(Cl)cc1)NCc1ccncc1 | i | i | i | i | i | i
CC(C)Cc1nnc(NC(=O)CN2C(=O)c3ccccc3C2=O)s1 | i | i | i | i | i | i
c1ccc(C2=NN(c3ccccc3)CC2)cc1 | nt | nt | nt | nt | i | i
